Results: ChEMBL document CHEMBL1143255, “Standard protecting groups create potent and selective kappa opioids: salvinorin B alkoxymethyl ethers” (Bioorg Med Chem, 2008)

Experiments:
Mu-type opioid receptor = Mu-type opioid receptor (Rattus norvegicus, UniProt P33535); experiment: Displacement of [3H]diprenorphine from rat mu opioid receptor expressed in CHO cells; format: cell-based
Method in brief: (§1)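 Competitive inhibition of [3H]diprenorphine binding to membranes from CHO cells stably transfected with human κ, rat μ or mouse δ receptor; testing blinded to compound identity and molecular mass; mean of three independent experiments in duplicate.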

[1] = target: Delta-type opioid receptor (Mus musculus, UniProt P32300); experiment: Displacement of [3H]diprenorphine from mouse delta opioid receptor expressed in CHO cells; format: cell-based; method in brief: as §1
[2] = target: T1, Kappa-type opioid receptor (Homo sapiens, UniProt P41145); experiment: Displacement of [3H]diprenorphine from human kappa opioid receptor expressed in CHO cells; format: cell-based; method in brief: as §1
[3] = target: T1, Kappa-type opioid receptor; experiment: Agonist activity at human kappa opioid receptor expressed in CHO cells assessed as stimulation of [35S]GTPgammaS binding; format: functional, cell-based
Method in brief: (§2)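 Potency and efficacy from [35S]GTPγS binding to membranes of CHO cells stably expressing human κ receptor; testing blinded to compound identity and molecular mass.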

[4] = target: T1, Kappa-type opioid receptor; experiment: Agonist activity at human kappa opioid receptor expressed in CHO cells assessed as stimulation of [35S]GTPgammaS binding relative to U50488H; format: functional, cell-based; method in brief: as §2
[5] = Selectivity for human kappa opioid receptor over rat mu opioid receptor
[6] = Selectivity for human kappa opioid receptor over mouse delta opioid receptor

Mu-type opioid receptor, sequence (P33535 whole entry): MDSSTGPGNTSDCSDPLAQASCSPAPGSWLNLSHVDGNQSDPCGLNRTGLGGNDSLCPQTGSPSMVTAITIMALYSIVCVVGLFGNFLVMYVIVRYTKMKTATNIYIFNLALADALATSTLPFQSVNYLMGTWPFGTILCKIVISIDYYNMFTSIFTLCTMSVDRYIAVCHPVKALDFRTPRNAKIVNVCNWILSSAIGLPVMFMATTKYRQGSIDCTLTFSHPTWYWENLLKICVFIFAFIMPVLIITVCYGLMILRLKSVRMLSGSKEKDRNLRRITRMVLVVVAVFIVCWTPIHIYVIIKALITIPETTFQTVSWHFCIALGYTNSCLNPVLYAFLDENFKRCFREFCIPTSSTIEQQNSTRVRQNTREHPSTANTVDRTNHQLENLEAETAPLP
T1 sequence (P41145 whole entry): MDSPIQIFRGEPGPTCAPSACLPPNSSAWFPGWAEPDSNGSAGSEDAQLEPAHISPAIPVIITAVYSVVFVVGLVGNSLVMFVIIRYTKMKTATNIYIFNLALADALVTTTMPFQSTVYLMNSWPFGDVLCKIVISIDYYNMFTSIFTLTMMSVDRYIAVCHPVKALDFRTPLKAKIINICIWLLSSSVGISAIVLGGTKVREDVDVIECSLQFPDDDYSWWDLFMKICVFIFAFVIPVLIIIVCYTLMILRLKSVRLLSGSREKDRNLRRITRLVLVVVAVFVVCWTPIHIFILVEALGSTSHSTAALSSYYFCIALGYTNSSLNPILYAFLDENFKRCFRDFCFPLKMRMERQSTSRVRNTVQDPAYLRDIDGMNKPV
Delta-type opioid receptor, sequence (P32300 whole entry): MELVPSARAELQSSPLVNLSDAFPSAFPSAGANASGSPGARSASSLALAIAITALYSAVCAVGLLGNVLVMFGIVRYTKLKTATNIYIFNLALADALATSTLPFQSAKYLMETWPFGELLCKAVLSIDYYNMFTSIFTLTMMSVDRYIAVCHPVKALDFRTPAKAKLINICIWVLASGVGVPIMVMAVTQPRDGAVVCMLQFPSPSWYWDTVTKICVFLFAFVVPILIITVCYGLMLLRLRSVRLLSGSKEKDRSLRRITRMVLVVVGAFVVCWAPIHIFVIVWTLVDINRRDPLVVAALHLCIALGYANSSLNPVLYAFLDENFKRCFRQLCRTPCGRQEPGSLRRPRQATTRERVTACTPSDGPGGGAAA

CCOC(C)O[C@H]1C[C@@H](C(=O)OC)[C@]2(C)CC[C@H]3C(=O)O[C@H](c4ccoc4)C[C@]3(C)[C@H]2C1=O (some centres undefined) [listing 1 of 3 here]
Ki (Mu-type opioid receptor; cho): > 1000 nM
Ki ([1]; cho): > 1000 nM

COC(=O)[C@@H]1C[C@H](OCF)C(=O)[C@H]2[C@@]1(C)CC[C@H]1C(=O)O[C@H](c3ccoc3)C[C@]21C [SALVINORIN B FLUOROMETHYL ETHER]
Ki [2]: 50 nM
Ki (Mu-type opioid receptor): > 1000 nM
Ki [1]: > 1000 nM
EC50 [3]: 26 nM
Emax [4]: 81%

CCCCOCO[C@H]1C[C@@H](C(=O)OC)[C@]2(C)CC[C@H]3C(=O)O[C@H](c4ccoc4)C[C@]3(C)[C@H]2C1=O [SALVINORIN B BUTOXYMETHYL ETHER]
Ki [2]: 5.3 nM
Ki (Mu-type opioid receptor): > 1000 nM
Ki [1]: > 1000 nM
EC50 [3]: 20 nM
Emax [4]: 81%

COC(=O)[C@@H]1C[C@H](OC(C)(C)OC)C(=O)[C@H]2[C@@]1(C)CC[C@H]1C(=O)O[C@H](c3ccoc3)C[C@]21C
Ki [2]: 72 nM
Ki (Mu-type opioid receptor): > 1000 nM
Ki [1]: > 1000 nM
EC50 [3]: 72 nM
Emax [4]: 81%

CCOC(C)O[C@H]1C[C@@H](C(=O)OC)[C@]2(C)CC[C@H]3C(=O)O[C@H](c4ccoc4)C[C@]3(C)[C@H]2C1=O (some centres undefined) [listing 2 of 3 here]
Emax [4]: 81%

CCOC(C)O[C@H]1C[C@@H](C(=O)OC)[C@]2(C)CC[C@H]3C(=O)O[C@H](c4ccoc4)C[C@]3(C)[C@H]2C1=O (some centres undefined) [listing 3 of 3 here]
Ki (Mu-type opioid receptor): > 1000 nM
Ki [1]: > 1000 nM

CCOCO[C@H]1C[C@@H](C(=O)OC)[C@]2(C)CC[C@H]3C(=O)O[C@H](c4ccoc4)C[C@]3(C)[C@H]2C1=O [SALVINORIN B ETHOXYMETHYL ETHER]
Ki [2]: 0.32 nM
Ki (Mu-type opioid receptor): > 1000 nM
Ki [1]: > 1000 nM
EC50 [3]: 0.14 nM
Emax [4]: 81%
Selectivity ratio [5]: > 3000
Selectivity ratio [6]: > 3000

COC(=O)[C@@H]1C[C@H](OC2CCCCO2)C(=O)[C@H]2[C@@]1(C)CC[C@H]1C(=O)O[C@H](c3ccoc3)C[C@]21C (some centres undefined)
Ki [2]: 4 nM
Ki (Mu-type opioid receptor): > 1000 nM
Ki [1]: > 1000 nM
EC50 [3]: 2.8 nM
Emax [4]: 81%

COC(=O)[C@@H]1C[C@H](OCOCC[Si](C)(C)C)C(=O)[C@H]2[C@@]1(C)CC[C@H]1C(=O)O[C@H](c3ccoc3)C[C@]21C
Ki [2]: > 1000 nM
Ki (Mu-type opioid receptor): > 1000 nM
Ki [1]: > 1000 nM
EC50 [3]: 1660 nM
Emax [4]: 81%

COC(=O)[C@@H]1C[C@H](OCOCc2ccccc2)C(=O)[C@H]2[C@@]1(C)CC[C@H]1C(=O)O[C@H](c3ccoc3)C[C@]21C [SALVINORIN B BENZYLOXYMETHYL ETHER]
Ki [2]: 147 nM
Ki (Mu-type opioid receptor): > 1000 nM
Ki [1]: > 1000 nM
EC50 [3]: 274 nM
Emax [4]: 81%

COCCOCO[C@H]1C[C@@H](C(=O)OC)[C@]2(C)CC[C@H]3C(=O)O[C@H](c4ccoc4)C[C@]3(C)[C@H]2C1=O
Ki [2]: 141 nM
Ki (Mu-type opioid receptor): > 1000 nM
Ki [1]: > 1000 nM
EC50 [3]: 320 nM
Emax [4]: 81%

COC(=O)[C@@H]1C[C@H](OCOC(C)C)C(=O)[C@H]2[C@@]1(C)CC[C@H]1C(=O)O[C@H](c3ccoc3)C[C@]21C [SALVINORIN B ISOPROPOXYMETHYL ETHER]
Ki [2]: 1.6 nM
Ki (Mu-type opioid receptor): > 1000 nM
Ki [1]: > 1000 nM
EC50 [3]: 4.2 nM
Emax [4]: 81%

COC(=O)[C@@H]1C[C@H](OCSC)C(=O)[C@H]2[C@@]1(C)CC[C@H]1C(=O)O[C@H](c3ccoc3)C[C@]21C [SALVINORIN B METHYLTHIOMETHYL ETHER]
Ki [2]: 13 nM
Ki (Mu-type opioid receptor): > 1000 nM
Ki [1]: > 1000 nM
EC50 [3]: 31 nM
Emax [4]: 81%

CCO[C@H]1C[C@@H](C(=O)OC)[C@]2(C)CC[C@H]3C(=O)O[C@H](c4ccoc4)C[C@]3(C)[C@H]2C1=O [DEOXY SALVINORIN A]
EC50 [3]: 18 nM

COC(=O)[C@@H]1C[C@H](OCOC(C)(C)C)C(=O)[C@H]2[C@@]1(C)CC[C@H]1C(=O)O[C@H](c3ccoc3)C[C@]21C
Ki [2]: 35 nM
Ki (Mu-type opioid receptor): > 1000 nM
Ki [1]: > 1000 nM
EC50 [3]: 108 nM
Emax [4]: 81%

COC(=O)[C@@H]1C[C@H](OCOCC(F)(F)F)C(=O)[C@H]2[C@@]1(C)CC[C@H]1C(=O)O[C@H](c3ccoc3)C[C@]21C
Ki [2]: 31 nM
Ki (Mu-type opioid receptor): > 1000 nM
Ki [1]: > 1000 nM
EC50 [3]: 75 nM
Emax [4]: 81%

CCCOCO[C@H]1C[C@@H](C(=O)OC)[C@]2(C)CC[C@H]3C(=O)O[C@H](c4ccoc4)C[C@]3(C)[C@H]2C1=O [SALVINORIN B PROPOXYMETHYL ETHER]
Ki [2]: 2.2 nM
Ki (Mu-type opioid receptor): > 1000 nM
Ki [1]: > 1000 nM
EC50 [3]: 5.2 nM
Emax [4]: 81%

COC(=O)[C@@H]1C[C@H](OCOCCF)C(=O)[C@H]2[C@@]1(C)CC[C@H]1C(=O)O[C@H](c3ccoc3)C[C@]21C
Ki [2]: 1.9 nM
Ki (Mu-type opioid receptor): > 1000 nM
Ki [1]: > 1000 nM
EC50 [3]: 3.8 nM
Emax [4]: 81%
Selectivity ratio [5]: > 500
